{"source": "ChEMBL document CHEMBL1157618", "about": "“Noncovalent tripeptidyl benzyl- and cyclohexyl-amine inhibitors of the cysteine protease caspase-1” (J Med Chem, 2010)", "note": "The source made the active and inactive calls. The rule behind the calls is not given here."}
{"target": "T1, Caspase-3 (Homo sapiens) (UniProt P42574)", "T1 sequence (whole entry)": "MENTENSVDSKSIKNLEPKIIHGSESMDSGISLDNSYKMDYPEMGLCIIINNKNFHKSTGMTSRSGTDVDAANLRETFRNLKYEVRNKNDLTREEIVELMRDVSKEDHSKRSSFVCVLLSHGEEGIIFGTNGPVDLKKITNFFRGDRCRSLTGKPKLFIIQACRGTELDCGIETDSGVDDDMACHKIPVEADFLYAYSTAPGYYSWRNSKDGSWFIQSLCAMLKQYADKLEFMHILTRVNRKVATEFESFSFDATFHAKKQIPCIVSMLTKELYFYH", "test": "Inhibition of caspase 3"}
{"smiles": "CC(C)[C@H](NC(=O)c1ccc2ccccc2c1)C(=O)N[C@@H](C)C(=O)N[C@H](CNCc1ccccc1O)CC(=O)O", "Activity": "inactive"}
{"system": "HT-29", "test": "Cytotoxicity against human HT-29 cells at <=200 uM after 24 hrs by MTT assay", "assay_type": "functional, cell-based", "method_in_brief": "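HT29 colon cancer cells seeded at 1 × 10⁵ cells/well in RPMI 1640, adhered overnight at 37 °C, then exposed to various compound concentrations (up to 200 μM) for 24 h at 37 °C. MTT ([…] in RPMI 1640) added for 1 h at 37 °C; cells lysed, crystals dissolved in isopropanol, absorbance read at 570 nm.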"}
{"smiles": "COc1ccccc1CNC[C@H](CC(=O)O)NC(=O)[C@H](C)NC(=O)[C@@H](NC(=O)c1ccc2ccccc2c1)C(C)C", "Activity": "Not toxic"}
{"smiles": "CC(C)[C@H](NC(=O)c1ccc2ccccc2c1)C(=O)N[C@@H](C)C(=O)N[C@@H](CC(=O)O)CN(C)Cc1ccccc1", "Activity": "Not toxic"}
{"smiles": "CC(C)[C@H](NC(=O)c1ccc2ccccc2c1)C(=O)N[C@@H](C)C(=O)N[C@H](CNCc1ccccc1)CC(=O)O", "Activity": "Not toxic"}
{"smiles": "CC(C)[C@H](NC(=O)c1ccc2ccccc2c1)C(=O)N[C@@H](C)C(=O)N[C@H](CNC1CCCCC1)CC(=O)O", "Activity": "Not toxic"}
{"smiles": "CC(C)[C@H](NC(=O)c1ccc2ccccc2c1)C(=O)N[C@@H](C)C(=O)N[C@H](CNCc1ccc(O)cc1)CC(=O)O", "Activity": "Not toxic"}
{"smiles": "CC(C)[C@H](NC(=O)c1ccc2ccccc2c1)C(=O)N[C@@H](C)C(=O)N[C@H](CNCc1ccc(C(N)=O)cc1)CC(=O)O", "Activity": "Not toxic"}
{"smiles": "CC(C)[C@H](NC(=O)c1ccc2ccccc2c1)C(=O)N[C@@H](C)C(=O)N[C@H](CNCc1ccc2c(c1)OCO2)CC(=O)O", "Activity": "Not toxic"}
{"smiles": "CC(C)[C@H](NC(=O)c1ccc2ccccc2c1)C(=O)N[C@@H](C)C(=O)N[C@@H](CC(=O)O)CN(C)C1CCCCC1", "Activity": "Not toxic"}
{"smiles": "CC(C)[C@H](NC(=O)c1ccc2ccccc2c1)C(=O)N[C@@H](C)C(=O)N[C@H](CNCc1ccccc1O)CC(=O)O", "Activity": "Not toxic"}
{"smiles": "CC(C)[C@H](NC(=O)c1ccc2ccccc2c1)C(=O)N[C@@H](C)C(=O)N[C@H](CCCc1ccccc1)CC(=O)O", "Activity": "Not toxic"}
{"smiles": "CC(C)[C@H](NC(=O)c1ccc2ccccc2c1)C(=O)N[C@@H](C)C(=O)N[C@H](CNCc1ccccc1F)CC(=O)O", "Activity": "Not toxic"}
